Assay results published in ChEMBL document CHEMBL1921722, “In vitro and in vivo evaluation of select kahalalide F analogs with antitumor and antifungal activities” (Bioorg Med Chem, 2011).
Values after ≈ are worked out from the molar mass of the structure shown. Active and inactive are the calls of the source.

Tests used:
[1] = system: OVCAR-4; assay: Cytotoxicity against human OVCAR4 cells by sulforhodamine B assay; assay type: functional; conditions: for TGI: read-out: pTGI (converted)
How it was run: (§1)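 NCI Developmental Therapeutics Program 60-cell-line human tumor panel screen, run at NCI. A single-concentration pre-screen was followed by a five-concentration dose-response in 10-fold steps. GI50 is the concentration that reduces growth of treated cells to half that of untreated control cells. TGI is the concentration that completely halts growth.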

[2] = system: NCI/ADR-RES; assay: Cytotoxicity against human NCI/ADR-RES cells by sulforhodamine B assay; assay type: functional; conditions: for TGI: read-out: pTGI (converted); how it was run: as §1
[3] = system: SNB-75; assay: Cytotoxicity against human SNB75 cells assessed as cell growth at 8 nM by sulforhodamine B assay relative to control; assay type: functional; conditions: read-out: Activity
[4] = system: SW-620; assay: Cytotoxicity against human SW620 cells assessed as cell growth at 8 nM by sulforhodamine B assay relative to control; assay type: functional; conditions: read-out: Activity
[5] = system: Cryptococcus neoformans; assay: Antimicrobial activity against Cryptococcus neoformans ATCC 90113 by CLSI method; assay type: functional, organism-based
[6] = system: NCI-H23; assay: Antitumor activity against human NCI-H23 cells xenografted in mouse assessed as tumor cell killing at 4.7 mg/kg, ip qd for 4 days by MTT assay; assay type: functional, organism-based; parameters: dose 4.7 mg/kg
How it was run: (§2)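 Hollow-fiber assay in mice. Tumor lines were grown in RPMI-1640 with 10% FBS and 2 mM glutamine. Cells at 2 × 10^6 cells/ml were loaded into 1 mm PVDF fibers (500,000 Da cutoff), heat-sealed at 2 cm and held 24–48 h at 37 °C, 5% CO2 before implantation. Compound was given IP. Fibers were collected the day after the fourth treatment for MTT (OD 540 nm, group means). A ≥50% cut in percent net growth versus vehicle counted as positive.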

[7] = system: MCF7; assay: Cytotoxicity against human MCF7 cells assessed as cell growth at 8 nM by sulforhodamine B assay relative to control; assay type: functional; conditions: read-out: Activity
[8] = system: SR; assay: Cytotoxicity against human SR cells assessed as cell growth at 80 nM by sulforhodamine B assay relative to control; assay type: functional; conditions: read-out: Activity
[9] = system: NCI-H522; assay: Cytotoxicity against human NCI-H522 cells assessed as cell growth at 80 nM by sulforhodamine B assay relative to control; assay type: functional; conditions: read-out: Activity
[10] = system: HCC 2998; assay: Cytotoxicity against human HCC2998 cells assessed as cell growth at 80 nM by sulforhodamine B assay relative to control; assay type: functional; conditions: read-out: Activity
[11] = system: SW-620; assay: Cytotoxicity against human SW620 cells assessed as cell growth at 80 nM by sulforhodamine B assay relative to control; assay type: functional; conditions: read-out: Activity
[12] = system: SNB-19; assay: Cytotoxicity against human SNB19 cells assessed as cell growth at 80 nM by sulforhodamine B assay relative to control; assay type: functional; conditions: read-out: Activity
[13] = system: Malme-3M; assay: Cytotoxicity against human MALME-3M cells assessed as cell growth at 80 nM by sulforhodamine B assay relative to control; assay type: functional; conditions: read-out: Activity
[14] = system: IGROV-1; assay: Cytotoxicity against human IGROV1 cells assessed as cell growth at 80 nM by sulforhodamine B assay relative to control; assay type: functional; conditions: read-out: Activity
[15] = system: ACHN; assay: Cytotoxicity against human ACHN cells assessed as cell growth at 80 nM by sulforhodamine B assay relative to control; assay type: functional; conditions: read-out: Activity
How it was run: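 Run at NCI in the DTP 60-cell-line human tumor panel by standard procedure. Compounds were first screened at a single concentration, then tested at five tenfold-spaced concentrations. GI50 is the concentration reducing treated-cell growth to half that of untreated controls; TGI is the concentration completely halting growth.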

[16] = system: TK-10; assay: Cytotoxicity against human TK10 cells assessed as cell growth at 80 nM by sulforhodamine B assay relative to control; assay type: functional; conditions: read-out: Activity
[17] = system: MDA-MB-231; assay: Cytotoxicity against human MDA-MB-231 cells assessed as cell growth at 80 nM by sulforhodamine B assay relative to control; assay type: functional; conditions: read-out: Activity
[18] = system: Hs-578T; assay: Cytotoxicity against human Hs578T cells assessed as cell growth at 80 nM by sulforhodamine B assay relative to control; assay type: functional; conditions: read-out: Activity
[19] = system: HL-60(TB); assay: Cytotoxicity against human HL-60(TB) cells assessed as cell growth at 800 nM by sulforhodamine B assay relative to control; assay type: functional; conditions: read-out: Activity
[20] = system: MOLT-4; assay: Cytotoxicity against human MOLT4 cells assessed as cell growth at 800 nM by sulforhodamine B assay relative to control; assay type: functional; conditions: read-out: Activity
[21] = system: HCC 2998; assay: Cytotoxicity against human HCC2998 cells assessed as cell growth at 800 nM by sulforhodamine B assay relative to control; assay type: functional; conditions: read-out: Activity
[22] = system: LOX IMVI; assay: Cytotoxicity against human LOXIMVI cells assessed as cell growth at 800 nM by sulforhodamine B assay relative to control; assay type: functional; conditions: read-out: Activity
[23] = system: UACC-257; assay: Cytotoxicity against human UACC257 cells assessed as cell growth at 800 nM by sulforhodamine B assay relative to control; assay type: functional; conditions: read-out: Activity
[24] = system: PC-3; assay: Cytotoxicity against human PC3 cells assessed as cell growth at 800 nM by sulforhodamine B assay relative to control; assay type: functional; conditions: read-out: Activity
[25] = system: HOP-92; assay: Cytotoxicity against human HOP92 cells assessed as cell growth at 8 uM by sulforhodamine B assay relative to control; assay type: functional; conditions: read-out: Activity
[26] = system: UO-31; assay: Cytotoxicity against human UO31 cells assessed as cell growth at 8 uM by sulforhodamine B assay relative to control; assay type: functional; conditions: read-out: Activity
[27] = system: NCI/ADR-RES; assay: Cytotoxicity against human NCI/ADR-RES cells assessed as cell growth at 8 uM by sulforhodamine B assay relative to control; assay type: functional; conditions: read-out: Activity
[28] = system: Hs-578T; assay: Cytotoxicity against human Hs578T cells assessed as cell growth at 8 uM by sulforhodamine B assay relative to control; assay type: functional; conditions: read-out: Activity
[29] = system: HL-60(TB); assay: Cytotoxicity against human HL-60(TB) cells assessed as cell growth at 80 uM by sulforhodamine B assay relative to control; assay type: functional; conditions: read-out: Activity
[30] = system: HCT-116; assay: Cytotoxicity against human HCT116 cells assessed as cell growth at 80 uM by sulforhodamine B assay relative to control; assay type: functional; conditions: read-out: Activity
[31] = system: SNB-75; assay: Cytotoxicity against human SNB75 cells assessed as cell growth at 80 uM by sulforhodamine B assay relative to control; assay type: functional; conditions: read-out: Activity
[32] = system: UACC-257; assay: Cytotoxicity against human UACC257 cells assessed as cell growth at 80 uM by sulforhodamine B assay relative to control; assay type: functional; conditions: read-out: Activity
[33] = system: OVCAR-8; assay: Cytotoxicity against human OVCAR8 cells assessed as cell growth at 80 uM by sulforhodamine B assay relative to control; assay type: functional; conditions: read-out: Activity
[34] = system: UO-31; assay: Cytotoxicity against human UO31 cells assessed as cell growth at 80 uM by sulforhodamine B assay relative to control; assay type: functional; conditions: read-out: Activity
[35] = system: LOX IMVI; assay: Antitumor activity against human LOXIMVI cells xenografted in mouse assessed as tumor cell killing at 4.7 mg/kg, ip qd for 4 days by MTT assay; assay type: functional, organism-based; parameters: dose 4.7 mg/kg; how it was run: as §2
[36] = system: RPMI-8226; assay: Cytotoxicity against human RPMI8226 cells by sulforhodamine B assay; assay type: functional; how it was run: as §1
[37] = system: SW-620; assay: Cytotoxicity against human SW620 cells by sulforhodamine B assay; assay type: functional; conditions: for TGI: read-out: pTGI (converted); how it was run: as §1
[38] = system: LOX IMVI; assay: Cytotoxicity against human LOXIMVI cells by sulforhodamine B assay; assay type: functional; conditions: for TGI: read-out: pTGI (converted); how it was run: as §1

C/C=C1\NC(=O)[C@H](Cc2ccccc2)NC(=O)[C@@H](C(C)C)NC(=O)[C@@H]([C@@H](C)CC)NC(=O)[C@H](NC(=O)[C@H](NC(=O)[C@H](CCCNCc2ccc(F)c(C)c2)NC(=O)[C@H]2CCCN2C(=O)[C@H](NC(=O)[C@@H](NC(=O)[C@@H](NC(=O)[C@H](NC(=O)CCCC(C)C)C(C)C)[C@@H](C)O)C(C)C)C(C)C)[C@@H](C)CC)[C@@H](C)OC(=O)[C@H](C(C)C)NC1=O
GI50 [1]: 269 nM
TGI [1]: 955 nM
GI50 [2]: 1320 nM
LC50 [2]: 5250 nM
TGI [2]: 2630 nM
growth at 0.008 µM [3]: 112%
growth at 0.008 µM [4]: 99%
IC50 [5]: 950 nM
MFC [5]: 10 µM (≈ 16 µg/mL)
MIC [5]: 5 µM (≈ 8 µg/mL)
Activity [6]: inactive
growth at 0.008 µM [7]: 95%
growth at 0.08 µM [8]: 89%
growth at 0.08 µM [9]: 101%
growth at 0.08 µM [10]: 105%
growth at 0.08 µM [11]: 97%
growth at 0.08 µM [12]: 96%
growth at 0.08 µM [13]: 118%
growth at 0.08 µM [14]: 107%
growth at 0.08 µM [15]: 100%
growth at 0.08 µM [16]: 105%
growth at 0.08 µM [17]: 98%
growth at 0.08 µM [18]: 97%
growth at 0.8 µM [19]: 106%
growth at 0.8 µM [20]: 96%
growth at 0.8 µM [21]: -47%
growth at 0.8 µM [22]: 108%
growth at 0.8 µM [23]: 88%
growth at 0.8 µM [24]: -54%
growth at 8 µM [25]: -62%
growth at 8 µM [26]: -78%
growth at 8 µM [27]: -76%
growth at 8 µM [28]: -48%
growth at 80 µM [29]: -37%
growth at 80 µM [30]: -94%
growth at 80 µM [31]: -19%
growth at 80 µM [32]: -70%
growth at 80 µM [33]: 48%
growth at 80 µM [34]: -11%
Activity [35]: inactive
GI50 ([36]; read-out: GI50): 885 nM
TGI ([36]; read-out: TGI): 2260 nM
GI50 ([36]; read-out: pGI50 (converted)): 891 nM
TGI ([36]; read-out: pTGI (converted)): 2240 nM
GI50 [37]: 513 nM
LC50 [37]: 3310 nM
TGI [37]: 1450 nM
GI50 [38]: 1480 nM
LC50 [38]: 4900 nM
TGI [38]: 2690 nM

C/C=C1\NC(=O)[C@H](Cc2ccccc2)NC(=O)[C@@H](C(C)C)NC(=O)[C@@H]([C@@H](C)CC)NC(=O)[C@H](NC(=O)[C@H](NC(=O)[C@H](CCCNCc2ccc(N3CCOCC3)cc2)NC(=O)[C@H]2CCCN2C(=O)[C@H](NC(=O)[C@@H](NC(=O)[C@@H](NC(=O)[C@H](NC(=O)CCCC(C)C)C(C)C)[C@@H](C)O)C(C)C)C(C)C)[C@@H](C)CC)[C@@H](C)OC(=O)[C@H](C(C)C)NC1=O
GI50 [1]: 1230 nM
TGI [1]: 2820 nM
GI50 [2]: 1410 nM
LC50 [2]: 21400 nM
TGI [2]: 3470 nM
growth at 0.008 µM [3]: 110%
growth at 0.008 µM [4]: 104%
IC50 [5]: 1730 nM
MFC [5]: 10 µM (≈ 16.5 µg/mL)
MIC [5]: 5 µM (≈ 8.27 µg/mL)
Activity [6]: inactive
growth at 0.008 µM [7]: 102%
growth at 0.08 µM [8]: 106%
growth at 0.08 µM [9]: 99%
growth at 0.08 µM [10]: 98%
growth at 0.08 µM [11]: 99%
growth at 0.08 µM [12]: 102%
growth at 0.08 µM [13]: 112%
growth at 0.08 µM [14]: 106%
growth at 0.08 µM [15]: 102%
growth at 0.08 µM [16]: 96%
growth at 0.08 µM [17]: 97%
growth at 0.08 µM [18]: 101%
growth at 0.8 µM [19]: 93%
growth at 0.8 µM [20]: 95%
growth at 0.8 µM [21]: 6%
growth at 0.8 µM [22]: 100%
growth at 0.8 µM [23]: 93%
growth at 0.8 µM [24]: -51%
growth at 8 µM [25]: -2%
growth at 8 µM [26]: -76%
growth at 8 µM [27]: -43%
growth at 8 µM [28]: -46%
growth at 80 µM [29]: -24%
growth at 80 µM [30]: -58%
growth at 80 µM [31]: -7%
growth at 80 µM [32]: -28%
growth at 80 µM [33]: 28%
growth at 80 µM [34]: -28%
Activity [35]: inactive
GI50 ([36]; read-out: GI50): 1130 nM
TGI ([36]; read-out: TGI): 2510 nM
GI50 ([36]; read-out: pGI50 (converted)): 1120 nM
TGI ([36]; read-out: pTGI (converted)): 2510 nM
GI50 [37]: 1050 nM
TGI [37]: 2040 nM
GI50 [38]: 3160 nM
LC50 [38]: 57500 nM
TGI [38]: 13500 nM
